# Most compounds without a hit are left out; they make up all but 27% or so of the library.
# CYP2C9 inh = blockers of cytochrome P450 2C9 activity – biochemical, luminescence, ADME assay, primary screen; P11712; AID 777, 2007; 96,000 tested, 20% active; inhibition, % at 5 µM; CYP2C9 Supersomes, luciferin-H conversion;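 active = blocking of liver enzyme CYP2C9 beyond about 50% at 5 µM, limit read from the data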
# CYP2C19 inh = blockers of cytochrome P450 2C19 activity – biochemical, luminescence, ADME assay, primary screen | CYP2C19 Supersomes, luciferin-H EGE luminescence, 30 min | inhibition, % at 5 µM | 96,000 tested, 21% active | AID 778, 2007;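 active = CYP2C19 inhibition above a set limit at 5 µM in the primary screen, cut at about 50% in these data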;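 note: plate controls were negative control wells for no effect and 2.5 mM tranylcypromine positive control for full effect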
# CYP2C9 activ = human CYP2C9 activators, primary screen, biochemical, luminescence; recombinant CYP2C9, luciferin-H conversion; active compounds read high; factor 1 = untreated enzyme, 0 = blocked; activation factor at 5 µM; 96,000 tested, 1.4% active;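 active = activation factor of 2 or more for CYP2C9 at a 5 µM dose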;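 note: 0 = sulfaphenazole-blocked wells and 1 = vehicle-only wells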
# Cav32 inh = Cav3.2 calcium influx blockers – cell-based, Fluo-4 calcium fluorescence, FDSS, MLSMR library, primary screen | 100,000 tested, 4% active | Cav3.2-expressing cells; active compounds read low | B-score at 10 µM;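 active = single-dose well whose peak fluorescence ratio is a statistical outlier from its plate by either plate-standardised score or position-corrected B-score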
# Rev-RRE block = HIV-1 Rev-RRE binding inhibitors, primary screen, biochemical, FRET, protein-RNA interaction; P05866; Rev peptide-RRE RNA binding; inhibition, % at 8 µM; 97,000 tested, 0.79% active; AID 704, 2007;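 active = inhibition above the screen-wide mean plus 3 SD, cut at about 35% in these data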;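 note: 0% = median DMSO wells and 100% = median Neomycin B control wells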
#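 Material: labelled RRE RNA duplex and labelled Rev peptide / Buffer or medium: HEPES pH 7.5 salt buffer with EDTA / Compound dosing: single point, 8 µM final nominal compound concentration / Benchmarks: DMSO low control, neomycin B high control / Timing: 5 min preincubation and 15 min binding, 25 °C / Technique: FRET fluorescence readout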
# CYP2C19 act = human CYP2C19 activators, primary screen, biochemical, luminescence; Cytochrome P450 2C19 (Homo sapiens), P33261; AID 1025, 2008; 96,000 tested, under 10 active; activation factor at 5 µM; recombinant CYP2C19, luciferin-H EGE luminescence; active compounds read high; 0 = fully inhibited enzyme, 1 = untreated enzyme;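 active = activation factor of at least 2 at 5 µM in the primary screen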;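 note: 0 = wells with 2.5 mM tranylcypromine and 1 = vehicle-only wells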
# Active calls of the source: *; . = not tested or not shown.
SMILES,CYP2C9 inh,CYP2C19 inh,CYP2C9 activ,Cav32 inh,Rev-RRE block,CYP2C19 act
COC(=O)CSc1nnc(-c2ccncc2)o1,-12,3,1.1,-0.41,5,1
COc1cccc(C2=NOC(C(=O)NCCN3CCOCC3)C2)c1 (stereo unspecified),3,-6,1,0.19,0,1.1
O=C(NCc1nnc(SCC(=O)N2CCC(Cc3ccccc3)CC2)o1)c1ccccc1F,72*,47,0.3,-1.8,9,0.5
c1ccc(OCCSc2nnc3sc4ccccc4n23)cc1,-9,30,1.1,-0.43,4,0.7
Cc1cc(C)c(S(C)(=O)=O)c(Oc2ccc(C(C)(C)C)cc2)n1,86*,35,0.1,.,5,0.6
CCn1c(SCC(=O)Nc2nc3ccccc3s2)nnc1-c1ccc(OC)cc1,3,-5,1,.,-3,1
Cc1ccc(C(C#N)c2ccc3c(C(F)(F)F)cc(C(F)(F)F)nc3n2)cc1 (stereo unspecified),84*,24,0.2,-0.94,0,0.8
COCCCn1c(SCC(=O)NC2CCCC2)nnc1-c1ccco1,-28,-13,1.3,0.33,5,1.1
Cc1ccc(C)c2nc3sc(C(=O)N4CCCc5ccccc54)c(N)c3cc12,3,18,1,.,62*,0.8
C=CCNS(=O)(=O)c1ccc(OCC(=O)OC)cc1,71*,70*,0.3,0.28,4,0.3
Cc1oc(-c2ccccc2Cl)nc1CSCC(=O)O,7,-1,0.9,-0.15,5,1
CCC(C)(C)NC(=O)C(c1ccc(OC)cc1)N(CC1CCCO1)C(=O)CCC(=O)Nc1cc(C)on1 (stereo unspecified),.,.,.,0.095,0,.
CCCc1nn(C)c2c1C(c1cccnc1)C(C#N)=C(N)O2 (stereo unspecified),1,-8,1,0.13,11,1.1
CCn1nnc(NC(=O)c2cc3ccccc3o2)n1,10,-2,0.9,0.38,4,1
CCOc1ccc2nc(NC(=O)CSc3nc4ccccc4c(=O)n3Cc3ccco3)sc2c1,32,26,0.7,-2.5,5,0.7
CC(C)CC(c1nnnn1CC1CCCO1)N1CCN(Cc2ccc3c(c2)OCO3)CC1 (stereo unspecified),-9,12,1.1,-0.031,-2,0.9
COc1ccc(OC)c(NC(=O)Cn2cc(C(=O)c3ccco3)c3ccccc32)c1,98*,96*,0,-2.1,7,0
CCCC(c1nnnn1Cc1ccc(OC)cc1)N1CCN(c2ccccc2OC)CC1 (stereo unspecified),48,43,0.5,-5.1*,1,0.6
O=C(O)CSc1nnc(Cn2cnc3ccccc32)n1CCc1ccccc1,13,-2,0.9,-0.17,6,1
COc1ccc(C2C3=C(CCCC3=O)Nc3c(-c4ccccc4)c(C)nn32)cc1 (stereo unspecified),35,71*,0.6,-3,3,0.3
COc1ccc(-n2c(Cc3cccn3C)nnc2SCC(=O)Nc2cccc(NC(C)=O)c2)cc1,19,13,0.8,-1.7,10,0.9
CCCCC(=O)O,.,.,.,-1.4,.,.
c1ccc(Cn2ncc3c(N4CCCCC4)ncnc32)cc1,30,67*,0.7,-0.032,.,0.3
Cc1ccc(O)c(C(=O)c2cnn(C(=O)Cc3csc(C)n3)c2)c1,77*,28,0.2,-1.3,.,0.7
N#Cc1c(N)nc2c(c1N)CC(=O)N2c1ccc(Cl)cc1,30,52*,0.7,1.2,9,0.5
SMILES,CYP2C9 inh,CYP2C19 inh,CYP2C9 activ,Cav32 inh,Rev-RRE block,CYP2C19 act
CCOC(=O)N1CCN(c2c(Nc3ccc4c(c3)OCCO4)c(=O)c2=O)CC1,-103,11,2*,0.82,7,0.9
O=C(CCC1CCCCC1)Nc1cccnc1,2,27,1,0.022,4,0.7
Cc1ccccc1NC(=O)CN(c1ccc(F)cc1)S(C)(=O)=O,7,33,0.9,1.7,1,0.7
CC(C)(C)c1ccc(Cn2ccc(-c3ccc4c(c3)OCO4)n2)cc1,16,9,0.8,-0.25,14,0.9
CN(CC(=O)Nc1ccc(F)c(F)c1)S(=O)(=O)c1cccc2nsnc12,70*,39,0.3,-0.26,-1,0.6
Cc1cccc(NC(=O)C2CCCN2C(=O)Oc2ccccc2)c1 (stereo unspecified),57*,88*,0.4,0.49,5,0.1
Cn1c(SCC(=O)N2CCN(c3ccccc3)CC2)nnc1-c1ccncc1,.,.,.,-0.08,-2,.
Cc1c(C(=O)N2CCCCC2)sc(NC(=O)C2CC2)c1C#N,56*,54*,0.4,0.22,4,0.5
CC1CN(S(=O)(=O)c2ccc(NC(=O)CCN3C(=O)c4ccccc4C3=O)cc2)CC(C)O1 (stereo unspecified),57*,1,0.4,.,3,1
O=C(c1cc2c(ccc3ccccc32)oc1=O)N1CCCC1,73*,0,0.3,0.16,7,1
CC(C)CCOCC(=O)Nc1cccc(C(=O)O)c1,2,13,1,1,.,0.9
C=CCSC1=C(C#N)C(c2ccccc2C)CC(=O)N1 (stereo unspecified),25,24,0.8,1.3,4,0.8
CCOC(=O)N1CCC(N2Cc3cccc(C(=O)Nc4cc(F)ccc4F)c3C2=O)CC1,78*,21,0.2,1.5,11,0.8
Cc1ccc(-c2csc(N3CCC(NS(=O)(=O)c4ccc5c(c4)OCCO5)CC3)n2)cc1,63*,47,0.4,-2,2,0.5
O=C1CC(c2cc3c(cc2Br)OCO3)C2=C(CCCC2=O)N1 (stereo unspecified),16,16,0.8,.,3,0.8
CC(C)(C)NC(=O)c1ccncc1,-8,-17,1.1,0.18,13,1.2
C=CCn1nc(-c2ccccc2)cc1C(=O)OCC,.,.,.,-0.19,.,.
CC(=O)N1c2ccccc2C(C)(c2ccccc2)CC1(C)C (stereo unspecified),54*,64*,0.5,-5*,9,0.4
CCOC(=O)c1nnc(-c2ccccc2)o1,-6,-5,1.1,-4.5*,8,1.1
O=S(=O)(Nc1nc2ccccc2nc1NCc1ccco1)c1ccc(Cl)cc1,98*,51*,0,-4.8*,13,0.5
